Calls of active or inactive are those of the source. The rule behind the calls is not given here.
Columns and labels:
[1] = test system: Mus musculus; test: Anticonvulsant activity in mice through seizures induced by maximal electroshock (MES) tests after ip administration at a concentration of 100 mg/kg after 30 min; Active; format: functional, organism-based; set-up: dose 100 mg/kg
[2] = test system: Mus musculus; test: Anticonvulsant activity in mice through seizures induced by subcutaneous pentylenetetrazole (scPTZ) tests after ip administration at a concentration of 300 mg/kg after 4 hours; Inactive; format: functional, organism-based; set-up: dose 300 mg/kg
[3] = test system: Mus musculus; test: Anticonvulsant activity in mice through seizures induced by sc pentylenetetrazole (intraperitoneal administration at a concentration of 300 mg/kg after 30 min; Inactive; format: functional, organism-based; set-up: dose 300 mg/kg
[4] = test system: Mus musculus; test: Neurotoxicity determined by rotarod test after intraperitoneal administration at a concentration of 300 mg/kg after 4 hours; Inactive; format: functional, organism-based; set-up: dose 300 mg/kg
[5] = test system: Mus musculus; test: Neurotoxicity by rotarod test after intraperitoneal administration at a concentration of 300 mg/kg after 30 minutes; Inactive; format: functional, organism-based; set-up: dose 300 mg/kg
[6] = test system: Mus musculus; test: Anticonvulsant activity in mice through seizures induced by maximal electroshock (MES) tests after ip administration at a concentration of 300 mg/kg after 4 hours; Inactive; format: functional, organism-based; set-up: dose 300 mg/kg
[7] = test system: Mus musculus; test: Neurotoxicity by rotarod test after intraperitoneal administration at a concentration of 300 mg/kg after 30 minutes; Active; format: functional, organism-based; set-up: dose 300 mg/kg
[8] = test system: Mus musculus; test: Anticonvulsant activity in mice through seizures induced by subcutaneous pentylenetetrazole (scPTZ) tests after ip administration at a concentration of 300 mg/kg after 4 hours; Active; format: functional, organism-based; set-up: dose 300 mg/kg
[9] = test system: Mus musculus; test: Anticonvulsant activity in mice through seizures induced by maximal electroshock (MES) tests after ip administration at a concentration of 300 mg/kg after 4 hours; Active; format: functional, organism-based; set-up: dose 300 mg/kg
[10] = test system: Mus musculus; test: Neurotoxicity by rotarod test after intraperitoneal administration at a concentration of 300 mg/kg after 4 hours; Active; format: functional, organism-based; set-up: dose 300 mg/kg
[11] = test system: Mus musculus; test: Anticonvulsant activity in mice through seizures induced by subcutaneous pentylenetetrazole (scPTZ) tests after ip administration at a concentration of 300 mg/kg after 30 min; Active; format: functional, organism-based; set-up: dose 300 mg/kg
[12] = test system: Mus musculus; test: Anticonvulsant activity in mice through seizures induced by maximal electroshock (MES) tests after ip administration at a concentration of 100 mg/kg after 30 min; Inactive; format: functional, organism-based; set-up: dose 100 mg/kg
[13] = test system: Mus musculus; test: Anticonvulsant activity in mice through seizures induced by subcutaneous pentylenetetrazole (scPTZ) tests after ip administration at a concentration of 300 mg/kg after 30 min; Inactive; format: functional, organism-based; set-up: dose 300 mg/kg
[14] = test system: Mus musculus; test: Anticonvulsant activity in mice through seizures induced by sc pentylenetetrazole (intraperitoneal administration at a concentration of 300 mg/kg after 4 hours; Inactive; format: functional, organism-based; set-up: dose 300 mg/kg
[15] = test system: Mus musculus; test: Neurotoxicity by rotarod test after intraperitoneal administration at a concentration of 300 mg/kg after 30 minutes.; active; format: functional, organism-based; set-up: dose 300 mg/kg
[16] = test system: Mus musculus; test: Neurotoxicity by rotarod test after intraperitoneal administration at a concentration of 300 mg/kg after 4 hours.; Inactive; format: functional, organism-based; set-up: dose 300 mg/kg
[17] = test system: Rattus norvegicus; test: Anticonvulsant activity in rats through seizures induced by maximal electroshock (MES) tests by oral administration of drug at a concentration of 30 mg/kg after 15 minutes; No activity; format: functional, organism-based; set-up: dose 30 mg/kg
How it was run: (§1)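 Rats given a single oral dose of 30 or 50 mg/kg, depending on compound; MES protection scored at 15, 30, 60, 120 and 240 min. Activity graded by fraction of animals protected (0-25%, 25-50%, 50-75%, 75-100%); neurotoxicity monitored at the same time points.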

[18] = test system: Rattus norvegicus; test: Anticonvulsant activity was measured in rats through seizures induced by maximal electroshock (MES) tests by oral administration of drug at a concentration of 30 mg/kg after 2 hours.; format: functional; how it was run: as §1
[19] = test system: Mus musculus; test: Anticonvulsant activity in mice through seizures induced by subcutaneous pentylenetetrazole (scPTZ) test after ip administration at a concentration of 300 mg/kg after 30 min; Inactive; format: functional, organism-based; set-up: dose 300 mg/kg
[20] = test system: Rattus norvegicus; test: (§2) Toxicity screening in rats dosed orally with the compound; No toxicity; format: functional, organism-based
How it was run: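 Rats given a single oral dose of 30 or 50 mg/kg, depending on compound. Minimal neurotoxicity was scored at 15, 30, 60, 120 and 240 min after dosing, alongside the MES test. Scores are graded by the percentage of animals affected.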

[21] = test system: Rattus norvegicus; test: Anticonvulsant activity in rats through seizures induced by maximal electroshock (MES) tests after oral administration at a concentration of 30 mg/kg after 1 hour.; format: functional; how it was run: as §1
[22] = test system: Mus musculus; test: Neurotoxicity by rotarod test after ip administration at a concentration of 300 mg/kg after 30 minutes; Active; format: functional, organism-based; set-up: dose 300 mg/kg
[23] = test system: Rattus norvegicus; test: Anticonvulsant activity in rats through seizures induced by maximal electroshock (MES) tests by oral administration of drug at a concentration of 30 mg/kg after 30 minutes; format: functional; how it was run: as §1
[24] = test system: Rattus norvegicus; test: Anticonvulsant activity was measured in rats through seizures induced by maximal electroshock (MES) tests by oral administration of drug after 4 hours.; format: functional; how it was run: as §1
[25] = test system: Mus musculus; test: Anticonvulsant activity in mice through seizures induced by sc pentylenetetrazole (intraperitoneal administration at a concentration of 300 mg/kg after 4 hours; active; format: functional, organism-based; set-up: dose 300 mg/kg
[26] = test system: Mus musculus; test: Anticonvulsant activity in mice through seizures induced by subcutaneous pentylenetetrazole (scPTZ) tests after ip administration at a concentration of 300 mg/kg after 30 min; active; format: functional, organism-based; set-up: dose 300 mg/kg
[27] = test system: Mus musculus; test: Anticonvulsant activity in mice through seizures induced by maximal electroshock (MES) tests after ip administration at a concentration of 100 mg/kg after 30 min; active; format: functional, organism-based; set-up: dose 100 mg/kg
[28] = test system: Rattus norvegicus; test: Effective dose required to assure anticonvulsant protection in 50% of rats dosed orally by MES test.; format: functional; settings: po
How it was run: (§3)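 Rats dosed orally; ED50 is the dose giving anticonvulsant protection in 50% of animals in the MES or scPtz test. TD50 is the minimal neurotoxic dose in 50% of animals. Time to peak effect was also determined.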

[29] = test system: Rattus norvegicus; test: Anticonvulsant activity was measured in rats through seizures induced by maximal electroshock (MES) tests by oral administration of drug after 1 hour.; format: functional; how it was run: as §1
[30] = test system: Rattus norvegicus; test: Effective dose required to assure anticonvulsant protection in 50% of rats dosed orally by scPTZ test.; format: functional; settings: po; how it was run: as §3
[31] = test system: Rattus norvegicus; test: as §2; format: organism-based; settings: in vivo, po
[32] = dose eliciting minimal neurological toxicity in 50% of animals.; format: organism-based; settings: rat, in vivo
[33] = test system: Rattus norvegicus; test: Anticonvulsant activity was measured in rats through seizures induced by maximal electroshock (MES) tests by oral administration of drug after 2 hours.; format: functional; how it was run: as §1
[34] = test system: Rattus norvegicus; test: Anticonvulsant activity was measured in rats through seizures induced by maximal electroshock (MES) tests by oral administration of drug after 15 minutes; No activity; format: functional, organism-based; how it was run: as §1
[35] = test system: Rattus norvegicus; test: Anticonvulsant activity was measured in rats through seizures induced by maximal electroshock (MES) tests by oral administration of drug after 30 minutes.; format: functional; how it was run: as §1
[36] = test system: Mus musculus; test: Anticonvulsant activity in mice through seizures induced by scpentylenetetrazol (intraperitoneal administration at a concentration of 300 mg/kg after 4 hours; Inactive; format: functional, organism-based; set-up: dose 300 mg/kg
[37] = test system: Rattus norvegicus; test: Anticonvulsant activity was measured in rats through seizures induced by maximal electroshock (MES) tests by oral administration of drug after 15 minutes.; format: functional; how it was run: as §1

SMILES | Activity [1] | Activity [2] | Activity [3] | Activity [4] | Activity [5] | Activity [6] | Activity [12] | Activity [14] | Activity in animals [24] [%] | also measured
Cc1ccc(N)cc1N1C(=O)c2ccccc2C1=O | Active | inactive | inactive | inactive | inactive | inactive |  |  |  | 
Cc1ccc([N+](=O)[O-])cc1N1C(=O)c2ccccc2C1=O | Active |  |  |  |  |  |  |  |  | Activity [7]: Active; Activity [8]: Active; Activity [9]: Active; Activity [10]: Active; Activity [11]: Active
Cc1c(C(=O)O)cccc1N1C(=O)c2ccccc2C1=O |  | inactive |  | inactive | inactive | inactive | inactive |  |  | Activity [13]: inactive
O=C1c2ccccc2C(=O)N1c1ccc([N+](=O)[O-])cc1 |  |  | inactive | inactive | inactive | inactive | inactive | inactive |  | 
COC(=O)c1ccccc1N1C(=O)c2ccccc2C1=O |  |  | inactive |  |  | inactive |  | inactive |  | Activity [15]: Active; Activity [16]: inactive
Nc1ccc(N2C(=O)c3ccccc3C2=O)cc1 | Active | inactive |  | inactive |  | inactive |  |  | 25 | Activity in animals [17]: No activity; Activity in animals [18]: 50%; Activity [19]: inactive; Toxicity [20]: Not toxic; Activity in animals [21]: 75%; Activity [22]: Active; Activity in animals [23]: 25%
COc1ccc(N2C(=O)c3ccccc3C2=O)c(C)c1 |  |  |  | inactive | inactive | inactive |  |  |  | Activity [25]: Active; Activity [26]: Active; Activity [27]: Active
Cc1cccc(N)c1N1C(=O)c2ccccc2C1=O | Active | inactive |  | inactive |  |  |  |  | 25 | Activity [7]: Active; ED50 [28]: 28.3 mg/kg; Activity in animals [29]: 75%; ED50 [30]: > 250 mg/kg; Activity [9]: Active; Toxicity [31]: No toxicity; TD50 [32]: > 500 mg/kg; Activity in animals [33]: 25%; Activity in animals [34]: No activity; Activity [13]: inactive
Cc1c(N2C(=O)c3ccccc3C2=O)cccc1[N+](=O)[O-] |  |  | inactive | inactive | inactive | inactive | inactive | inactive |  | 
Cc1cccc(C)c1N1C(=O)c2ccccc2C1=O |  |  | inactive | inactive | inactive | inactive |  |  | 50 | Activity in animals [35]: 50%; Activity [27]: Active; Activity [36]: inactive; Toxicity [31]: No toxicity; Activity in animals [33]: 25%; Activity in animals [37]: 50%

Reference: ChEMBL document CHEMBL1132994, “Synthesis and anticonvulsant and neurotoxic properties of substituted N-phenyl derivatives of the phthalimide pharmacophore” (J Med Chem, 2000)
